TbHK1 inh: blocks Trypanosoma brucei hexokinase 1 activity; recombinant TbHK1, G6PDH-coupled NADH A340; inhibition, % at 10 µM; 220,000 tested, 0.11% active;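 active = inhibition of 50% or more in the single-dose primary screen; inactive = inhibition below 50%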
Diaphorase inh: inhibits diaphorase or chemically oxidizes, flagging diaphorase assay artifacts. diaphorase resazurin-to-resorufin fluorescence, NADH, 16 min; bacterial (C. kluyveri) enzyme, not human. inhibition, % at 20 µM. 190,000 tested, 0.69% active;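 active = primary screen inhibition at 20 µM above a set limit, cut at about 50% in these data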
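Detection: fluorescence of resorufin formed from resazurin, Ex 544/Em 590 nm; test system: Clostridium kluyveri diaphorase enzyme; amount: 0.14 U/mL diaphorase, enzyme working solution; times: 16-min room-temperature incubation before reading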
G6PDH CS: inhibits Leuconostoc G6PDH, flagging false hits in G6PDH-based assays; Purified L. mesenteroides G6PDH, diaphorase/resazurin coupled fluorescence, 45 min; 200,000 tested, 0.12% active; inhibition, % at 5 µM; AID 1020; in the data active = inhibition above about 50%
PfGluPho inh: PfG6PD (Plasmodium falciparum) enzyme inhibition; PfGluPho enzyme, NADPH resazurin-diaphorase fluorescence; inhibition, % at 20 µM; 350,000 tested, 0.78% active; AID 504690;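 active = inhibition reaching at least a set limit at 20 µM in the primary screen, cut at about 59% in these data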
HKDC1 inhibitor: HKDC1 (human) hexokinase inhibition; recombinant HKDC1, G6PDH/diaphorase resazurin coupled fluorescence; AID 493160; 340,000 tested, 0.16% active; inhibition, % at 20 µM; Q2TB90;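 active = inhibition above about 35% when tested at 20 µM, limit read from the data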
Target sequence (Q2TB90 whole entry, looked up): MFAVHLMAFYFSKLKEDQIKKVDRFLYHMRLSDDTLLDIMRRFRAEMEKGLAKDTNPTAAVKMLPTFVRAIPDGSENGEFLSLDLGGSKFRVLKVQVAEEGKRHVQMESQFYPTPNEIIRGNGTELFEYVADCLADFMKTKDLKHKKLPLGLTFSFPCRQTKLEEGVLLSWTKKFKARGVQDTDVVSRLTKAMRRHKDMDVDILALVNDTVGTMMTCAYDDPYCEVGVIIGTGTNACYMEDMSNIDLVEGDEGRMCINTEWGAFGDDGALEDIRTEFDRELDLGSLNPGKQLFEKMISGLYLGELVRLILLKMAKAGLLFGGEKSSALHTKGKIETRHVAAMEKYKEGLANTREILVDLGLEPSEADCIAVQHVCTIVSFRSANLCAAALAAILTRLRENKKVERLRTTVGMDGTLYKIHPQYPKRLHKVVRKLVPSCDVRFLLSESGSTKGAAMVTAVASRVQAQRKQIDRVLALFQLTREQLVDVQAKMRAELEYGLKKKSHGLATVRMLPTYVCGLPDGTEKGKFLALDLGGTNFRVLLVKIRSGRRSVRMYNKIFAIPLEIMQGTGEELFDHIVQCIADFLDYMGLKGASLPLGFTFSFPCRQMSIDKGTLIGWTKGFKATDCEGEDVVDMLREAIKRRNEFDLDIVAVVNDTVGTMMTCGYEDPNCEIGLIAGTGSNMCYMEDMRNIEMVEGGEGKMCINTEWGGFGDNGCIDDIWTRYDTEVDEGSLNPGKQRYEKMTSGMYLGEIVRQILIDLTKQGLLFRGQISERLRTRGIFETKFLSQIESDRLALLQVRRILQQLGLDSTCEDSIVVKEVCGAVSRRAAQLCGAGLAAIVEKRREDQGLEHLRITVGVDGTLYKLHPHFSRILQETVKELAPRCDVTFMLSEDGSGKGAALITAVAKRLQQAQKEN
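Assay system: recombinant HKDC1 hexokinase; detection: coupled resazurin fluorescence, excitation 525 nm, emission 613 nm; benchmarks: DMSO-plus-enzyme-mix negative control, buffer-substituted positive control; compound dosing: single 20 µM dose; schedule: 90 min at room temperature in dark; also added: glucose plus 1 mM ATP as hexokinase substrates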
Hits are given with their value; - = inactive; . = no result shown. Rows were chosen to be rich in hits. Some 1.3% of all compounds tested hit in one or more screens of this group.

SMILES | TbHK1 inh | Diaphorase inh | G6PDH CS | PfGluPho inh | HKDC1 inhibitor
CN=c1sc(C(=O)Nc2ccccc2)c(C)n1C | - | - | - | - | -
O=C(CN1CCN(c2ccc(Cl)cc2)CC1)NCc1ccccc1 | - | 86 | - | - | -
O=C(C1CC1)N1CCc2cc(S(=O)(=O)N3CCOCC3)ccc21 | - | - | - | - | -
O=[N+]([O-])c1ccccc1NC(=S)N/N=C/c1ccc(O)c(O)c1 | - | 72 | - | - | -
COc1cc2c(C#N)c(N3CCCCC3)nc(N)c2c(N)n1 | - | 64 | 51 | - | -
CCC(=O)N/N=C/c1ccc(-c2ccc([N+](=O)[O-])cc2)o1 | - | - | - | - | -
COc1ccc(CCn2c(Br)nc3c2c(=O)[nH]c(=O)n3C)cc1 | - | - | - | - | -
CC(C)c1ccc(N2C(=O)C(Cl)=C(N3CCOCC3)C2=O)cc1 | . | . | . | - | -
Cn1cc2ccc(N)cc2n1 | - | 70 | 54 | - | -
CC1(C)Cc2c(C#N)c(N3CCCC3)nc(-c3ccco3)c2CO1 | - | 54.6 | - | . | .
Cc1ccc(NC(=O)c2ccc(C)cc2)cc1 | . | . | . | - | -
O=C(COc1ccccc1C(=O)N/N=C\c1ccc(O)c(O)c1)N/N=C/c1ccc(O)c(O)c1 | - | 70 | - | - | -
N#C/C(=C/c1ccc(-c2cc(C(=O)O)cc(C(=O)O)c2)o1)c1nc2ccccc2s1 | - | 61 | - | . | .
COc1ccc(NC(=O)CC2Nc3cccc4cccc(c34)NC2=O)cc1 (centres undefined) | - | 75.2 | - | - | -
COc1ccc(CNC(=O)c2c(C)oc3c2C(=O)c2ccccc2C3=O)cc1 | - | - | 62 | - | -
CC(=O)Nc1ccc(S(=O)(=O)Oc2ccc3c(c2)C(C)=CC(C)(C)N3)cc1 | - | - | - | . | .
Cc1ccc(Nc2c(-c3ccc(C)o3)nc3cnccn23)cc1 | - | - | - | 69 | -
O=C(C1CCC1)N1CCc2cc(S(=O)(=O)NCCCN3CCCCC3)ccc21 | . | . | . | - | -
COc1ccc(Br)cc1CN(C)C(=O)c1ccccc1OCc1c(C)noc1C | . | . | . | - | -
O=C1CCN2C=Nc3cccc4ccc1c2c34 | - | 77 | - | - | -
Cc1ccnc(SCC(=O)N2CCc3ccccc32)n1 | . | . | . | - | -
N#C/C(=C\c1ccc(O)c([N+](=O)[O-])c1)c1nc2ccccc2s1 | - | 97 | - | - | -
O=C(NCc1cccnc1)C(=O)NCC1OCCN1S(=O)(=O)c1cc(F)ccc1F (centres undefined) | - | . | . | - | -
O=C(NC1CCCC1)c1ccc2nc(-c3ccco3)c(-c3ccco3)nc2c1 | - | 80 | - | - | -
O=c1c2c([N+](=O)[O-])cc([N+](=O)[O-])cc2sn1-c1ccc(Br)cc1 | 92.0 | 67.1 | - | 121.0 | -
SMILES | TbHK1 inh | Diaphorase inh | G6PDH CS | PfGluPho inh | HKDC1 inhibitor
Clc1cc(Br)ccc1OCCOCCN1CCOCC1 | - | - | - | - | -
CCC(=O)N1CCN(c2ccc(NC(=O)c3ccco3)cc2Cl)CC1 | . | . | . | - | -
COC(=O)CNC(c1ccccc1)c1cc(Br)ccc1NS(=O)(=O)c1ccccc1 (centres undefined) | - | - | - | - | -
CSc1nnc2n(CCc3ccccc3)c(=O)c3c4c(sc3n12)CCCC4 | - | . | . | . | .
CCc1cccc(NC(=O)c2cnn(-c3ccccc3)c2C)c1 | . | . | . | - | -
C[C@H]1CN([C@@H](C)CO)C(=O)CCCn2cc(nn2)CO[C@@H]1CN(C)C(=O)Nc1ccnc(N2CCOCC2)c1 | . | . | . | - | .
O=[N+]([O-])c1ccc(S(=O)(=O)N2CCN=C2SCc2cccnc2)cc1 | - | - | - | - | -
Cc1oc2c(c1C(=O)NCc1cccnc1)C(=O)c1ccccc1C2=O | - | - | 59 | 103 | -
Cc1ccsc1C1Nc2ccc3ncccc3c2C2=C1C(=O)CC(C)(C)C2 (centres undefined) | - | 53 | - | - | -
COc1ccc2c(c1)c(C(=O)N/N=C/c1ccccc1Cl)c(C)n2C | - | . | . | - | -
O=C(O)/C=C/C(=O)Nc1ccc2c(c1)NC(=O)CO2 | - | 61.4 | - | - | -
Cc1ccc(NS(=O)(=O)c2ccc(Br)cc2)nc1 | - | - | - | - | -
CC1=CC(C)(C)Nc2ccc(OS(=O)(=O)c3ccc(C)cc3)cc21 | - | 50.1 | - | - | -
CC(=O)Nc1cccc(NC(=O)c2cc3ccccc3o2)c1 | - | - | - | - | -
CC1CCCCN1C(=O)COC(=O)Cc1c[nH]c2ccccc12 (centres undefined) | . | . | . | - | -
O=C(O)Cc1ccc(C(=O)c2ccc(Cl)cc2Cl)s1 | - | 83.0 | - | - | -
COc1cc(OC)c(NC(=O)Cc2ccc(OC)c(S(=O)(=O)N3CCOCC3)c2)cc1Cl | . | . | . | - | -
COc1ccc(N(CC(=O)NCc2cccnc2)S(=O)(=O)c2c(C)nn(C)c2C)cc1 | - | - | - | - | -
O=[N+]([O-])c1ccc(OCCN2CCCCCC2)cc1 | - | - | - | - | -
CC(=O)c1c(C)oc2c1C(=O)c1ccccc1C2=O | - | - | - | - | -
O=C(CC1Nc2cccc3cccc(c23)NC1=O)Nc1ccc(F)cc1 (centres undefined) | - | - | - | - | -
O=C1c2cccc3c([N+](=O)[O-])ccc(c23)C(=O)N1c1nccs1 | - | - | - | 60.0 | -
O=C1NN(c2ccccc2)C(=O)/C1=C/c1ccc(-c2ccc(Cl)c(C(=O)O)c2)o1 | - | - | - | - | -
COc1cccc2cc(-c3ccnc(=S)[nH]3)oc12 | - | 57.5 | - | . | .
CC(=O)N1C(=S)NC(=O)/C1=C1/C(=O)N(CC(=O)Nc2cccc(C)c2)c2ccccc21 | - | 67 | - | - | -
SMILES | TbHK1 inh | Diaphorase inh | G6PDH CS | PfGluPho inh | HKDC1 inhibitor
COc1cccc(/C=N/Nc2ccc([N+](=O)[O-])cn2)c1O | . | . | . | - | 35.8
O=C(Nc1ccc2nc(-c3ccccn3)c(-c3ccccn3)nc2c1)N1CCOCC1 | - | 58.0 | - | - | -
Cc1nc(N)sc1-c1csc(Nc2ccc(S(N)(=O)=O)cc2)n1 | . | . | . | - | -
CCn1c(SCC(=O)Nc2ccc3c(c2)c2ccccc2n3CC)nnc1-c1ccco1 | - | - | - | 76 | -
O=c1c2ccc(Cl)cc2nc(-c2ccc([N+](=O)[O-])cc2)n1O | - | - | - | - | -
CCN(C(=O)c1cc2cc3ccc(C)cc3nc2o1)c1ccc(OC)cc1 | - | 60 | - | - | -
Cc1ccc2c(c1)CC1(CN2C)C(=O)OC2(CCCCC2)OC1=O | - | - | - | - | -
CCCN1CCCc2cc(CN)ccc21 | - | - | 54 | 66 | -
Cc1ccc(N=Nc2c(N)[nH]n3c(=O)cc(-c4ccccc4)nc23)cc1 | - | 62 | - | - | -
N#Cc1sc2nc(-c3ccccc3)cc(-c3ccco3)c2c1N | - | 62.5 | - | - | -
COc1cc2c(c3oc(-c4ccccc4)cc(=O)c13)C=CC(C)(C)O2 | - | 82 | - | - | -
O=C(COc1ccccc1[N+](=O)[O-])N/N=C/c1ccc(O)c([N+](=O)[O-])c1 | - | - | - | - | -

From PubChem BioAssay
